Source: ChEMBL document CHEMBL2034867, “S-Farnesyl-Thiopropionic Acid (FTPA) Triazoles as Potent Inhibitors of Isoprenylcysteine Carboxyl Methyltransferase” (ACS Med Chem Lett, 2012)
Calls of active or inactive are those of the source. No cut-off for these calls is given here.

How the values were obtained:
[1] = molecular target: T1, Protein-S-isoprenylcysteine O-methyltransferase (Homo sapiens, UniProt O60725); experiment: Specific activity at ICMT at 10 uM relative to AFC
In short: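 Single-point vapor diffusion assay at 10 μM inhibitor. Icmt specific activity is expressed as percent of the no-inhibitor AFC control.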

[2] = molecular target: T1, Protein-S-isoprenylcysteine O-methyltransferase; experiment: Inhibition of ICMT in cell free system
MEF [3] = experiment: Cytotoxicity against icmt-double mutant MEF cells after 5 days by MTT assay; type: cell-based; conditions: Mus musculus, 120 h
In short: (§1)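 MEFs from Icmt+/+ or Icmt–/– animals were seeded at 1000 cells/well in DMEM with 10% FBS for 24 h. Medium was then changed to DMEM with 5% FBS containing compound at various concentrations, or 0.1% DMSO. After 5 days, MTT (5 mg/mL) was added for 4 h at 37 °C. Medium was removed, formazan dissolved in DMSO, and absorbance read at 590 nm.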

MEF [4] = experiment: Cytotoxicity against icmt-positive MEF cells after 5 days by MTT assay; type: functional, cell-based; conditions: Mus musculus, 120 h; in short: as §1
[5] = Cytotoxicity against human PA-TU-8902 cells after 5 days by MTT assay; type: functional, cell-based; conditions: PaTu 8902, 120 h
[6] = molecular target: T1, Protein-S-isoprenylcysteine O-methyltransferase; experiment: Inhibition of Icmt-mediated GFP-K-Ras membrane localization in human Jurkat T cells at 10 uM after 24 hrs by fluorescent microscopic analysis; type: cell-based
In short: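 Jurkat T cells (E6.1) were transfected with GFP-K-Ras and treated for 24 h with compound, vehicle, or 25 μM simvastatin. Cells were placed on poly-L-lysine-coated coverslips (100 μg/mL) and fixed in 3.7% formaldehyde for 10 min. GFP localization was scored by fluorescence microscopy in random fields of 100 cells as normal membrane, partial mislocalization or complete mislocalization.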

T1 sequence (O60725 whole entry, the tested form may be a part): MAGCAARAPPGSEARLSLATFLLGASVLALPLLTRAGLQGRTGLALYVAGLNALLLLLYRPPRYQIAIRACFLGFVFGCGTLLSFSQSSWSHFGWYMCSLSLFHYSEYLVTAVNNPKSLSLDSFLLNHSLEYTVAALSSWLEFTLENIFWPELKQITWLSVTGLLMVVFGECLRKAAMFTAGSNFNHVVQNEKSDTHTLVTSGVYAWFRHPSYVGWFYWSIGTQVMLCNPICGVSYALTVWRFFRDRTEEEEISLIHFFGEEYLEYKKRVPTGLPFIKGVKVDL

Row | SMILES | Activity [1] [%] | further results
1 | COC(=O)CCSC/C=C(\C)CCn1cc(CCc2cccc(-c3ccccc3)c2)nn1 | 65 | IC50 [2]: 29 µM; IC50 (MEF [3]): > 100 µM; IC50 (MEF [4]): 55 µM
2 | C/C(=C\CSCCC(=O)O)CCn1cc(-c2ccc(C(C)(C)C)cc2)nn1 | 88 | 
3 | CC(C)=CCC/C(C)=C/CC/C(C)=C/Cc1cn(CC(=O)O)nn1 | 65 | 
4 | CC(C)=CCC/C(C)=C/CC/C(C)=C/CCc1cn(CCC(=O)O)nn1 | 69 | 
5 | C/C(=C\CSCCC(=O)O)CCn1cc(CCc2ccc(-c3cccc(C#N)c3)cc2)nn1 | 74 | 
6 | COC(=O)CCSC/C=C(\C)CCn1cc(CCc2ccc(-c3cccs3)cc2)nn1 | 57 | 
7 | CC(C)=CCC/C(C)=C/CC/C(C)=C/Cc1cn(CCCCC(=O)O)nn1 | 73 | 
8 | C/C(=C\CSCCC(=O)O)CCn1cc(-c2cccc3ccccc23)nn1 | 77 | 
9 | COC(=O)CCSC/C=C(\C)CCn1cc(COc2ccccc2)nn1 | 89 | 
10 | COC(=O)CCSC/C=C(\C)CCn1cc(-c2ccccc2)nn1 | 89 | 
11 | COC(=O)CCSC/C=C(\C)CCn1cc(-c2cccc3ccccc23)nn1 | 82 | IC50 (MEF [3]): > 100 µM; IC50 (MEF [4]): 96 µM
12 | COC(=O)CCSC/C=C(\C)CCn1cc(COc2ccc(-c3ccccc3)cc2)nn1 | 67 | 
13 | C/C(=C\CSCCC(=O)O)CCn1cc(CCc2cccc(-c3ccccc3)c2)nn1 | 74 | 
14 | COC(=O)CCSC/C=C(\C)CCn1cc(CCc2ccccc2)nn1 | 69 | IC50 [2]: 41 µM
15 | COC(=O)CCSC/C=C(\C)CCn1cc(CCc2ccc(-c3ccc(F)cc3)cc2)nn1 | 28 | 
16 | CC(C)=CCC/C(C)=C/CCc1cn(CCCC(=O)O)nn1 | 90 | 
17 | COC(=O)CCSC/C=C(\C)CCn1cc(CC/C=C(\C)CCC=C(C)C)nn1 | 59 | 
18 | COC(=O)CCSC/C=C(\C)CCn1cc(CCc2ccc(-c3ccc(-c4ccccc4)cc3)cc2)nn1 | 79 | 
19 | CCCCCc1cn(CC/C(C)=C/CSCCC(=O)O)nn1 | 77 | 
20 | C/C(=C\CSCCC(=O)O)CCn1cc(-c2ccccc2)nn1 | 88 | 
21 | CC(C)=CC/C(=C\CSC[C@H](NC(=O)c1ccccc1Oc1ccccc1)C(=O)O)CCc1ccc(-c2ccccc2)cc1 |  | IC50 [2]: 2.5 µM
22 | COC(=O)CCSC/C=C(\C)CCn1cc(CCc2ccccc2-c2ccccc2)nn1 | 74 | 
23 | COC(=O)CCSC/C=C(\C)CCn1cc(CCc2ccc(-c3ccccc3)cc2)nn1 | 14 | IC50 [2]: 0.8 µM; IC50 (MEF [3]): > 100 µM; IC50 (MEF [4]): 33 µM; IC50 [5]: 8 µM; inhibition [6]: Active
24 | CC(C)=CCC/C(C)=C/CC/C(C)=C/Cc1cn(CCCC(=O)O)nn1 | 83 | 

Row | SMILES | Activity [1] [%] | further results
25 | CCCCCCCCCCc1cn(CC/C(C)=C/CSCCC(=O)OC)nn1 | 67 | 
26 | C/C(=C\CSCCC(=O)O)CCn1cc(-c2ccsc2)nn1 | 80 | 
27 | CCCCCc1cn(CC/C(C)=C/CSCCC(=O)OC)nn1 | 76 | 
28 | C/C(=C\CSCCC(=O)O)CCn1cc(Cc2ccccc2)nn1 | 82 | 
29 | COC(=O)CCSC/C=C(\C)CCn1cc(CCOC2CCCCO2)nn1 (centres undefined) | 80 | 
30 | C/C(=C\CSCCC(=O)O)CCn1cc(CCc2ccc(-c3ccc(F)cc3)cc2)nn1 | 42 | 
31 | C/C(=C\CSCCC(=O)O)CCn1cc(CCC(C)C)nn1 | 72 | 
32 | CC(C)=CCC/C(C)=C/CC/C(C)=C/Cc1cn(CCC(=O)O)nn1 | 53 | 
33 | C/C(=C\CSCCC(=O)O)CCn1cc(COc2ccc(-c3ccccc3)cc2)nn1 | 75 | 
34 | C/C(=C\CSCCC(=O)O)CCn1cc(CCc2ccc(-c3ccccc3)cc2)nn1 | 43 | 
35 | CC(C)=CCC/C(C)=C/CCc1cn(CCC(=O)O)nn1 | 75 | 
36 | C/C(=C\CSCCC(=O)O)CCn1cc(COc2ccccc2)nn1 | 89 | 
37 | C/C(=C\CSCCC(=O)O)CCn1cc(CCOC2CCCCO2)nn1 (centres undefined) | 90 | IC50 [2]: > 100 µM
38 | C/C(=C\CSCCC(=O)O)CCn1cc(CCc2ccccc2)nn1 | 75 | 
39 | C/C(=C\CSCCC(=O)O)CCn1cc(CCc2ccc(-c3cccs3)cc2)nn1 | 63 | 
40 | COC(=O)CCSC/C=C(\C)CCn1cc(CCc2ccc(-c3cccc(C#N)c3)cc2)nn1 | 30 | 
41 | COc1ccc(-c2cn(CC/C(C)=C/CSCCC(=O)O)nn2)cc1 | 87 | 
42 | CC(C)=CCC/C(C)=C/CC/C(C)=C/CSc1ccccc1C(=O)O [SALIRASIB] |  | IC50 [2]: 25.5 µM
43 | COC(=O)CCSC/C=C(\C)CCn1cc(-c2ccc(C(C)(C)C)cc2)nn1 | 84 | 
44 | COC(=O)CCSC/C=C(\C)CCn1cc(Cc2ccccc2)nn1 | 80 | 
45 | COC(=O)CCSC/C=C(\C)CCn1cc(CCC(C)C)nn1 | 77 | 
46 | COC(=O)CCSC/C=C(\C)CCn1cc(-c2ccsc2)nn1 | 82 | 
47 | COC(=O)CCSC/C=C(\C)CCn1cc(-c2ccc(OC)cc2)nn1 | 91 | 
